System: not listed separately
Assay: Solubility of the compound at pH 6.5 by LYSA
Assay type: physicochemical
Conditions: buffer
In short: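 Lyophilization solubility assay at pH 6.5.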

SMILES	solubility
N#CC1(NC(=O)[C@H](Cc2ccc(OC(F)(F)F)c(Cl)c2)NC(=O)c2cnn(-c3ccc(F)cc3)n2)CC1	< 0.3 µg/mL
N#CC1(NC(=O)[C@H](Cc2ccc(Cl)c(Cl)c2)NC(=O)c2cnn(-c3ccc(F)cc3)n2)CC1	< 0.3 µg/mL

Target: Rhodesain (Trypanosoma brucei rhodesiense, UniProt Q95PM0)
Assay: Inhibition of Trypanosoma brucei rhodesiense rhodesain using Cbz-Phe-Arg-AMC as substrate by fluorimetric method
Conditions: not given
In short: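 Fluorescence-based assay run at 25 °C in 50 mM sodium acetate pH 5.5 with 5 mM EDTA, 200 mM NaCl and 0.005% Brij35. IC50 values were converted to Ki with the Cheng-Prusoff equation. Values are the average of two measurements, each done in duplicate.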

Chain of Rhodesain (Q95PM0 whole entry): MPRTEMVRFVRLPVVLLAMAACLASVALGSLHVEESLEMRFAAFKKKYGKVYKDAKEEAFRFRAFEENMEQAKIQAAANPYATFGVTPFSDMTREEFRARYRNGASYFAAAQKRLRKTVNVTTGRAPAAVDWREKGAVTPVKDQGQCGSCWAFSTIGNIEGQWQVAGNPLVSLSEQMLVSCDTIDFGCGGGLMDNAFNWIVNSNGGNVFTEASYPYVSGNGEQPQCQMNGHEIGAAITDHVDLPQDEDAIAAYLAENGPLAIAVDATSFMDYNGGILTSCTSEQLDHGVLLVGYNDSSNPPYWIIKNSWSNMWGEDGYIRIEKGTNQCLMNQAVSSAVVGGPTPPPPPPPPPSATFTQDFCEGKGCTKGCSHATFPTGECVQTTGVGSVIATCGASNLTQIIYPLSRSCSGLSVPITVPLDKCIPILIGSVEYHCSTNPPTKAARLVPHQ

SMILES	Ki
N#CC1(NC(=O)[C@H](Cc2ccc(OC(F)(F)F)c(Cl)c2)NC(=O)c2cnn(-c3ccc(F)cc3)n2)CC1	7.4 nM
N#CC1(NC(=O)[C@H](Cc2ccc(Cl)c(Cl)c2)NC(=O)c2cnn(-c3ccc(F)cc3)n2)CC1	2 nM

Target: Procathepsin L (Homo sapiens, UniProt P07711)
Sequence (P07711 whole entry): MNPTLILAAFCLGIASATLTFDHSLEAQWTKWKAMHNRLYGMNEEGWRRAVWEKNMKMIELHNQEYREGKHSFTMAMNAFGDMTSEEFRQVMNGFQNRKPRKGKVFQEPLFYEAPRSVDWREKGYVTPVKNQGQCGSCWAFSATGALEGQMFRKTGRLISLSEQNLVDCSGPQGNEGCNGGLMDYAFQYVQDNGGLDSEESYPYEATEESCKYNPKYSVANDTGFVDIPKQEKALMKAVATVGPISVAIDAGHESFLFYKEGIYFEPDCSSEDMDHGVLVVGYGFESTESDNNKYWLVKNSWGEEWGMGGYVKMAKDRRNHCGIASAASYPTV
Assay: Inhibition of human CatL using Cbz-Phe-Arg-AMC as substrate measured over 30 mins by fluorimetric method
Conditions: not given
In short: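 Human cathepsin L in a fluorimetric assay in 50 mM Tris pH 6.5, 5 mM EDTA, 200 mM NaCl, 0.005% Brij35 at 25 °C. Ki was calculated from IC50 by Cheng-Prusoff. Value is the average of two measurements, each in duplicate.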

SMILES	Ki
N#CC1(NC(=O)[C@H](Cc2ccc(OC(F)(F)F)c(Cl)c2)NC(=O)c2cnn(-c3ccc(F)cc3)n2)CC1	266 nM
N#CC1(NC(=O)[C@H](Cc2ccc(Cl)c(Cl)c2)NC(=O)c2cnn(-c3ccc(F)cc3)n2)CC1	131 nM

System: not listed separately
Assay: Selectivity index, ratio of Ki for human CatL to Ki for Trypanosoma brucei rhodesiense rhodesain
Conditions: not given
In short: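 Ki(hCatL)/Ki(RD). Fluorimetric assays at 25 °C: RD in 50 mM sodium acetate pH 5.5; hCatL in 50 mM Tris pH 6.5; both buffers with 5 mM EDTA, 200 mM NaCl, 0.005% Brij35. Ki derived from IC50 by Cheng-Prusoff. Each value is the mean of two measurements, each done in duplicate.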

SMILES	Ratio Ki
N#CC1(NC(=O)[C@H](Cc2ccc(OC(F)(F)F)c(Cl)c2)NC(=O)c2cnn(-c3ccc(F)cc3)n2)CC1	36
N#CC1(NC(=O)[C@H](Cc2ccc(Cl)c(Cl)c2)NC(=O)c2cnn(-c3ccc(F)cc3)n2)CC1	66

System: Trypanosoma brucei rhodesiense
Assay: Antitrypanosomal activity against bloodstream form of Trypanosoma brucei rhodesiense STIB 900 assessed as parasite growth inhibition after 72 hrs by Alamar blue assay
Assay type: functional
Conditions: STIB 900, 72 h
In short: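 Standard 72 h growth-inhibition assay with STIB 900 bloodstream trypomastigotes and Alamar Blue read-out. Value is the mean of at least 2 measurements.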

SMILES	IC50
N#CC1(NC(=O)[C@H](Cc2ccc(OC(F)(F)F)c(Cl)c2)NC(=O)c2cnn(-c3ccc(F)cc3)n2)CC1	9 nM
N#CC1(NC(=O)[C@H](Cc2ccc(Cl)c(Cl)c2)NC(=O)c2cnn(-c3ccc(F)cc3)n2)CC1	7 nM

System: L6
Assay: Cytotoxicity against rat L6 cells after 72 hrs by Alamar blue assay
Assay type: cell-based
Conditions: L6, 72 h
In short: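 Rat skeletal myoblast L6 cells in an Alamar Blue growth-inhibition assay. Value is the mean of at least 2 measurements.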

SMILES	IC50
N#CC1(NC(=O)[C@H](Cc2ccc(OC(F)(F)F)c(Cl)c2)NC(=O)c2cnn(-c3ccc(F)cc3)n2)CC1	18800 nM
N#CC1(NC(=O)[C@H](Cc2ccc(Cl)c(Cl)c2)NC(=O)c2cnn(-c3ccc(F)cc3)n2)CC1	9670 nM

System: Trypanosoma brucei rhodesiense
Assay: Antitrypanosomal activity against bloodstream form of Trypanosoma brucei rhodesiense STIB 900 assessed as parasite growth inhibition after 2 hrs by Alamar blue assay
Assay type: functional
Conditions: STIB 900, 2 h
In short: (§1)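 Bloodstream STIB 900 trypomastigotes, 1x10⁴ per well, exposed to eleven 3-fold serial dilutions at 37 °C/5% CO₂ for the stated pulse time. Parasites were then pelleted and washed four times, and an aliquot was regrown 72 h drug-free in triplicate plates. Resazurin was added for 2–4 h, fluorescence read at ex 536/em 588 nm, and IC50 taken by linear regression of sigmoidal curves. Melarsoprol served as control.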

SMILES	IC50
N#CC1(NC(=O)[C@H](Cc2ccc(OC(F)(F)F)c(Cl)c2)NC(=O)c2cnn(-c3ccc(F)cc3)n2)CC1	> 1000 nM

System: Trypanosoma brucei rhodesiense
Assay: Antitrypanosomal activity against bloodstream form of Trypanosoma brucei rhodesiense STIB 900 assessed as parasite growth inhibition after 6 hrs by Alamar blue assay
Assay type: functional
Conditions: STIB 900, 6 h
In short: as §1

SMILES	IC50
N#CC1(NC(=O)[C@H](Cc2ccc(OC(F)(F)F)c(Cl)c2)NC(=O)c2cnn(-c3ccc(F)cc3)n2)CC1	> 1000 nM

System: Trypanosoma brucei rhodesiense
Assay: Antitrypanosomal activity against bloodstream form of Trypanosoma brucei rhodesiense STIB 900 assessed as parasite growth inhibition after 16 hrs by Alamar blue assay
Assay type: functional
Conditions: STIB 900, 16 h
In short: as §1

SMILES	IC50
N#CC1(NC(=O)[C@H](Cc2ccc(OC(F)(F)F)c(Cl)c2)NC(=O)c2cnn(-c3ccc(F)cc3)n2)CC1	> 1000 nM

System: Trypanosoma brucei rhodesiense
Assay: Antitrypanosomal activity against bloodstream form of Trypanosoma brucei rhodesiense STIB 900 assessed as parasite growth inhibition after 24 hrs by Alamar blue assay
Assay type: functional
Conditions: STIB 900, 24 h
In short: as §1

SMILES	IC50
N#CC1(NC(=O)[C@H](Cc2ccc(OC(F)(F)F)c(Cl)c2)NC(=O)c2cnn(-c3ccc(F)cc3)n2)CC1	450 nM

System: Trypanosoma brucei rhodesiense
Assay: Antitrypanosomal activity against bloodstream form of Trypanosoma brucei rhodesiense STIB 900 assessed as parasite growth inhibition after 48 hrs by Alamar blue assay
Assay type: functional
Conditions: STIB 900, 48 h
In short: as §1

SMILES	IC50
N#CC1(NC(=O)[C@H](Cc2ccc(OC(F)(F)F)c(Cl)c2)NC(=O)c2cnn(-c3ccc(F)cc3)n2)CC1	64 nM

System: not listed separately
Assay: Intrinsic clearance in human liver microsomes at 2 uM after 30 mins in presence of NADPH by LC-MS/MS method
Assay type: ADME, microsome
Conditions: read-out: CLH

SMILES	microsomal CLint at 2 µM
N#CC1(NC(=O)[C@H](Cc2ccc(OC(F)(F)F)c(Cl)c2)NC(=O)c2cnn(-c3ccc(F)cc3)n2)CC1	< 10 µL/min/mg
N#CC1(NC(=O)[C@H](Cc2ccc(Cl)c(Cl)c2)NC(=O)c2cnn(-c3ccc(F)cc3)n2)CC1	< 10 µL/min/mg

System: not listed separately
Assay: Intrinsic clearance in mouse liver microsomes at 2 uM after 30 mins in presence of NADPH by LC-MS/MS method
Assay type: ADME, microsome
Conditions: read-out: CLH

SMILES	microsomal CLint at 2 µM
N#CC1(NC(=O)[C@H](Cc2ccc(OC(F)(F)F)c(Cl)c2)NC(=O)c2cnn(-c3ccc(F)cc3)n2)CC1	< 10 µL/min/mg
N#CC1(NC(=O)[C@H](Cc2ccc(Cl)c(Cl)c2)NC(=O)c2cnn(-c3ccc(F)cc3)n2)CC1	< 10 µL/min/mg

System: not listed separately
Assay: Permeability of the compound after 15 hrs by PAMPA
Assay type: physicochemical
Conditions: read-out: permeability

SMILES	Papp at 15 h
N#CC1(NC(=O)[C@H](Cc2ccc(Cl)c(Cl)c2)NC(=O)c2cnn(-c3ccc(F)cc3)n2)CC1	1.07 ×10⁻⁶ cm/s

Target: Cytochrome P450 3A4 (Homo sapiens, UniProt P08684)
Sequence (P08684 whole entry): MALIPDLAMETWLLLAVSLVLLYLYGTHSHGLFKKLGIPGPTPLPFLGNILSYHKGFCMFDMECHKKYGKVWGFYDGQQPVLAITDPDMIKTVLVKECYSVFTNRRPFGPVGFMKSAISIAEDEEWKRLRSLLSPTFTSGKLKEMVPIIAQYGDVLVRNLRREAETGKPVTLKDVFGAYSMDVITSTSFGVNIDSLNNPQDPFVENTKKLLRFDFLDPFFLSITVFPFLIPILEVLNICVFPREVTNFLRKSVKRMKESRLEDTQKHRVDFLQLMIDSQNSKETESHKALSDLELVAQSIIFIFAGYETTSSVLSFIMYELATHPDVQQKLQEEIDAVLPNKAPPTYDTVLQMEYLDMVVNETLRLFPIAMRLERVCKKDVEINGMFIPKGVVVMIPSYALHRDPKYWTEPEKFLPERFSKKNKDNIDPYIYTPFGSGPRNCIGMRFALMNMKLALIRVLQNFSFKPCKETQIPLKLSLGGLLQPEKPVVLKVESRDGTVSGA
Assay: Inhibition of CYP3A4 in human liver microsomes using DBF as substrate by fluorescence assay
Assay type: ADME
Conditions: not given
In short: (§2)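 Human liver microsomes with CYP-selective substrate metabolism reactions for 2C9, 2D6 and 3A4.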

SMILES	IC50
N#CC1(NC(=O)[C@H](Cc2ccc(OC(F)(F)F)c(Cl)c2)NC(=O)c2cnn(-c3ccc(F)cc3)n2)CC1	> 50000 nM
N#CC1(NC(=O)[C@H](Cc2ccc(Cl)c(Cl)c2)NC(=O)c2cnn(-c3ccc(F)cc3)n2)CC1	> 50000 nM

Target: Cytochrome P450 2D6 (Homo sapiens, UniProt P10635)
Sequence (P10635 whole entry): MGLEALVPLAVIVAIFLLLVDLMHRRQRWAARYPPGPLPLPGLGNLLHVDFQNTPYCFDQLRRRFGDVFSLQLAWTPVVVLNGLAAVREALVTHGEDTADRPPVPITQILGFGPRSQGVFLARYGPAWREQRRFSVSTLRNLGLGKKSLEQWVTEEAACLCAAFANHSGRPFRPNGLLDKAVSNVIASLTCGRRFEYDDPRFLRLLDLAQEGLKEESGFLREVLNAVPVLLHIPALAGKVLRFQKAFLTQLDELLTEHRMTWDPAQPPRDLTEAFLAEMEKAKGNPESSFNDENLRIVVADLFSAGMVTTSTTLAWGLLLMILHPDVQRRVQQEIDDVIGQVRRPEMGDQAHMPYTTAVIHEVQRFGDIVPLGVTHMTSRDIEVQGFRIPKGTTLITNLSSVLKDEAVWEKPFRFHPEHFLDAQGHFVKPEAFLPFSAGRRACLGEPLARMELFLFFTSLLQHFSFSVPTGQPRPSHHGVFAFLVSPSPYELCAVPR
Assay: Inhibition of CYP2D6 in human liver microsomes using AMMC as substrate by fluorescence assay
Assay type: ADME
Conditions: not given
In short: as §2

SMILES	IC50
N#CC1(NC(=O)[C@H](Cc2ccc(OC(F)(F)F)c(Cl)c2)NC(=O)c2cnn(-c3ccc(F)cc3)n2)CC1	3000 nM
N#CC1(NC(=O)[C@H](Cc2ccc(Cl)c(Cl)c2)NC(=O)c2cnn(-c3ccc(F)cc3)n2)CC1	5000 nM

Target: Cytochrome P450 2C9 (Homo sapiens, UniProt P11712)
Sequence (P11712 whole entry): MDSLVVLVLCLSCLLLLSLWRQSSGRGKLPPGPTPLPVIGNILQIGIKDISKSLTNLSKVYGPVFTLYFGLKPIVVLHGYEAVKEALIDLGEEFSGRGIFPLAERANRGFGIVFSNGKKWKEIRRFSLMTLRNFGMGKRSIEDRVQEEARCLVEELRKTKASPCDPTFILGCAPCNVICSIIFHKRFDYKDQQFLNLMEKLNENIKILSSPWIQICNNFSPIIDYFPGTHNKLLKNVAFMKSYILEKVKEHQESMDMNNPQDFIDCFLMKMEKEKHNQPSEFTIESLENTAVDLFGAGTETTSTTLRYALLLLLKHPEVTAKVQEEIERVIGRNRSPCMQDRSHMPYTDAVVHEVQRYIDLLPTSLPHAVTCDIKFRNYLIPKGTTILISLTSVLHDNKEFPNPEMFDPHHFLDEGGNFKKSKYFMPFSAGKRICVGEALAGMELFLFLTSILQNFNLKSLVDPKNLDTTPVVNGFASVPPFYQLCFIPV
Assay: Inhibition of CYP2C9 in human liver microsomes using MFC as substrate by fluorescence assay
Assay type: ADME
Conditions: not given
In short: as §2

SMILES	IC50
N#CC1(NC(=O)[C@H](Cc2ccc(OC(F)(F)F)c(Cl)c2)NC(=O)c2cnn(-c3ccc(F)cc3)n2)CC1	9000 nM
N#CC1(NC(=O)[C@H](Cc2ccc(Cl)c(Cl)c2)NC(=O)c2cnn(-c3ccc(F)cc3)n2)CC1	4000 nM

System: not listed separately
Assay: Half life in C57BL/6J mouse at 1.3 mg/kg, iv as bolus dose by LC-MS/MS analysis
Assay type: ADME, organism-based
Conditions: in vivo
In short: (§3)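 Mice received intravenous compound in N-methylpyrrolidinone / 40% aqueous hydroxypropyl-γ-cyclodextrin (30/70). Blood was drawn into K₂EDTA at 5 min, 15 min, 30 min, 1, 2, 4 and 8 h, and plasma was separated at 3000 × g for 5 min at 4 °C and stored at -20 °C. Plasma levels were measured by LC–MS/MS, and parameters derived by non-compartmental analysis.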

SMILES	half-life
N#CC1(NC(=O)[C@H](Cc2ccc(Cl)c(Cl)c2)NC(=O)c2cnn(-c3ccc(F)cc3)n2)CC1	> 6.4 h

System: not listed separately
Assay: Clearance in C57BL/6J mouse at 1.3 mg/kg, iv as bolus dose by LC-MS/MS analysis
Assay type: ADME, organism-based
Conditions: in vivo
In short: as §3

SMILES	clearance
N#CC1(NC(=O)[C@H](Cc2ccc(Cl)c(Cl)c2)NC(=O)c2cnn(-c3ccc(F)cc3)n2)CC1	< 4.6 mL/min/kg

System: not listed separately
Assay: Volume of distribution at steady state in C57BL/6J mouse at 1.3 mg/kg, iv as bolus dose by LC-MS/MS analysis
Assay type: ADME, organism-based
Conditions: in vivo, read-out: Vdss
In short: as §3

SMILES	Vd
N#CC1(NC(=O)[C@H](Cc2ccc(Cl)c(Cl)c2)NC(=O)c2cnn(-c3ccc(F)cc3)n2)CC1	< 2.5 L/kg

System: MDR1 (P-gp)
Assay: Efflux ratio of permeability across pig LLC-PK1 cells expressing human MDR1 at 1 uM after 3.5 hrs by LC-MS/MS analysis
Assay type: ADME, cell-based, Sus scrofa
Conditions: not given
In short: (§4)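 LLC-PK1 monolayers stably transfected with human MDR1 or mouse Mdr1a, grown in Medium 199/10% FCS with colchicine on permeable inserts and used day 4 after seeding. 1 μM compound added apical or basolateral; transport run in both directions in triplicate, 37 °C, 5% CO₂. Donor and receiver sampled at 3.5 h, quantified by LC–MS/MS. Lucifer yellow checked monolayer tightness.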

SMILES	efflux ratio at 3.5 h, 1 µM
N#CC1(NC(=O)[C@H](Cc2ccc(OC(F)(F)F)c(Cl)c2)NC(=O)c2cnn(-c3ccc(F)cc3)n2)CC1	6

System: Mdr1a (P-gp)
Assay: Efflux ratio of permeability across pig LLC-PK1 cells expressing mouse Mdr1a at 1 uM after 3.5 hrs by LC-MS/MS analysis
Assay type: ADME, cell-based, Sus scrofa
Conditions: not given
In short: as §4

SMILES	efflux ratio at 3.5 h, 1 µM
N#CC1(NC(=O)[C@H](Cc2ccc(OC(F)(F)F)c(Cl)c2)NC(=O)c2cnn(-c3ccc(F)cc3)n2)CC1	20

System: Trypanosoma brucei rhodesiense
Assay: Antitrypanosomal activity against bloodstream form of Trypanosoma brucei rhodesiense STIB 900 infected in NMRI mouse assessed as reduction of parasitemia at 50 mg/kg, po administered for 3 consecutive days starting 1 day post infection measured at 24 hrs post last dose relative to control
Assay type: functional
Parameters: scale not given: the % may be the effect or the level left
Conditions: not given
In short: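 Female mice infected with STIB900 were dosed orally at 50 mg/kg/day on three consecutive days, starting 1 day post-infection. Compound was in 100% DMSO diluted 10-fold in distilled water, given at 0.1 mL/10 g. Tail-blood parasitaemia was measured 24 h after the last dose versus 4 untreated infected controls. Values are means of 2 mice.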

SMILES	Activity
N#CC1(NC(=O)[C@H](Cc2ccc(Cl)c(Cl)c2)NC(=O)c2cnn(-c3ccc(F)cc3)n2)CC1	47.2%

System: not listed separately
Assay: Selectivity index, ratio of IC50 for rat L6 cells to IC50 for bloodstream form of Trypanosoma brucei rhodesiense STIB 900
Assay type: toxicity
Conditions: read-out: Ratio IC50
In short: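 Ratio of L-6 rat skeletal myoblast IC50 to T. b. rhodesiense STIB 900 bloodstream trypomastigote IC50, both from Alamar Blue growth-inhibition assays. Each IC50 is the mean of at least 2 measurements.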

SMILES	selectivity ratio
N#CC1(NC(=O)[C@H](Cc2ccc(OC(F)(F)F)c(Cl)c2)NC(=O)c2cnn(-c3ccc(F)cc3)n2)CC1	2090
N#CC1(NC(=O)[C@H](Cc2ccc(Cl)c(Cl)c2)NC(=O)c2cnn(-c3ccc(F)cc3)n2)CC1	1390
